Assay results gathered from unrelated publications.
Sialidase-2: Sialidase-2 (Homo sapiens, UniProt Q9Y3R4)
ACHE: Acetylcholinesterase (ACHE, Homo sapiens, UniProt P22303)
DPP4: Dipeptidyl peptidase 4 (DPP4, Homo sapiens, UniProt P27487)
FABP4: Fatty acid-binding protein, adipocyte (FABP4, Homo sapiens, UniProt P15090)

SMILES | target | assay | test system | setting | IC50 [µM]
CN(C(=O)CC(C)(C)C)[C@H]1[C@H]([C@H](O)[C@H](O)CO)OC(C(=O)O)=C[C@@H]1O | Sialidase-2 | enzyme activity, inhibitor |  |  | 50
COc1ccc(CCCCC(=O)C(F)(F)C(F)(F)F)cc1 | Phospholipase A2 group V (PLA2G5, Homo sapiens, UniProt P39877) | enzyme activity, inhibitor |  |  | 44.5
CC(C)CNC(=O)N[C@H]1[C@H]([C@H](O)[C@H](O)CO)OC(C(=O)O)=C[C@@H]1O | Sialidase-2 | enzyme activity, inhibitor |  |  | 30
COc1cc(-c2nc3ccccc3s2)cc(NC(C)=O)c1OCC(=O)N[C@H](Cc1ccccc1)C(=O)O | ACHE | enzyme activity, inhibitor, Ellman |  |  | > 246
CC(C)(C)c1ccc(C=Nc2ccc(SCc3cc(=O)c(O)co3)cc2)cc1 | ACHE | enzyme activity, inhibitor, Ellman |  |  | 17.4
CCCCCC(=O)N[C@H]1[C@H]([C@H](O)[C@H](O)CO)OC(C(=O)O)=C[C@@H]1O | Sialidase-2 | enzyme activity, inhibitor |  |  | 8
COc1cccc(C=Nc2ccc(SCc3cc(=O)c(O)co3)cc2)c1 | ACHE | enzyme activity, inhibitor, Ellman |  |  | 19.9
COc1c2c(cc3c1-c1c(cc4c(c1OC)OCO4)C[C@H](C)[C@H](C)C3)OCO2 | DPP4 | enzyme activity, inhibitor, fluorescence |  |  | > 100
O=c1cc(CSc2ccc(N=Cc3ccccc3)cc2)occ1O | ACHE | enzyme activity, inhibitor, Ellman |  |  | 8.26
CC(=O)c1c(C)c2cnc(Nc3ccc(C4CCN(CCS(C)(=O)=O)CC4)cn3)nc2n(C2CCCC2)c1=O | Cytochrome P450 2C9 (CYP2C9, Homo sapiens, UniProt P11712) | enzyme activity, inhibitor | human, liver microsomes |  | > 10
COc1ccccc1C=Nc1ccc(SCc2cc(=O)c(O)co2)cc1 | ACHE | enzyme activity, inhibitor, Ellman |  |  | 6.23
COC(=O)CNC(=O)COc1c(NC(C)=O)cc(-c2nc3ccccc3s2)cc1OC | ACHE | enzyme activity, inhibitor, Ellman |  |  | > 289
O=C(O)C(F)(F)C(F)(F)C(F)(F)C(F)(F)C(F)(F)C(F)(F)C(F)(F)F | FABP4 | ligand displacement, fluorescence |  | pH 7.5 | 4.67
COc1cc(-c2nc3ccccc3s2)cc(NC(C)=O)c1OCC(=O)N[C@@H](CC(C)C)C(=O)O | ACHE | enzyme activity, inhibitor, Ellman |  |  | > 264
Cc1ccc(C=Nc2ccc(SCc3cc(=O)c(O)co3)cc2)cc1 | ACHE | enzyme activity, inhibitor, Ellman |  |  | 6.53
O=C(O)C1=C[C@H](O)[C@@H](n2cc(-c3ccc(-c4ccccc4)cc3)nn2)[C@H]([C@H](O)[C@H](O)CO)O1 | Sialidase-2 | enzyme activity, inhibitor |  |  | 270
NC(=O)CC[C@H](NC(=O)[C@@H]1CCCN1C(=O)[C@H](CCC(N)=O)NC(=O)[C@@H]1CCCN1C(=O)[C@@H](N)Cc1ccc(O)cc1)C(=O)O | DPP4 | enzyme activity, inhibitor, absorbance |  | pH 8 | 23.9
O=C(O)C(F)(F)C(F)(F)C(F)(F)C(F)(F)C(F)(F)C(F)(F)C(F)(F)C(F)(F)C(F)(F)F | FABP4 | ligand displacement, fluorescence |  | pH 7.5 | 3.54
O=c1cc(CSc2ccc(N=Cc3ccccc3[N+](=O)[O-])cc2)occ1O | ACHE | enzyme activity, inhibitor, Ellman |  |  | 5.13
Cn1cc2cc(C(F)(F)c3nnc4ccc(-c5cnn(C6CC6)c5)nn34)c(F)cc2n1 | Proto-oncogene tyrosine-protein kinase Src (SRC, Homo sapiens, UniProt P12931) | enzyme activity, inhibitor, ADP detection |  |  | > 1
Cc1cccc(C=Nc2ccc(SCc3cc(=O)c(O)co3)cc2)c1 | ACHE | enzyme activity, inhibitor, Ellman |  |  | 5.66
CCOC(=O)c1ccc(OC(=O)CCCCCN=C(N)N)cc1 | Kallikrein-13 (Homo sapiens, UniProt Q9UKR3) | enzyme activity, inhibitor |  |  | 12.2
CC(C)Cc1cn([C@H]2[C@H]([C@H](O)[C@H](O)CO)OC(C(=O)O)=C[C@@H]2O)nn1 | Sialidase-2 | enzyme activity, inhibitor |  |  | 1.4
O=c1cc(CSc2ccc(N=Cc3ccccc3C(F)(F)F)cc2)occ1O | ACHE | enzyme activity, inhibitor, Ellman |  |  | 8.05
CCCCCc1cn([C@H]2[C@H]([C@H](O)[C@H](O)CO)OC(C(=O)O)=C[C@@H]2O)nn1 | Sialidase-2 | enzyme activity, inhibitor |  |  | > 500
O=C(O)C(F)(F)C(F)(F)C(F)(F)C(F)(F)C(F)(F)C(F)(F)C(F)(F)C(F)(F)C(F)(F)C(F)(F)F | FABP4 | ligand displacement, fluorescence |  | pH 7.5 | 2.92
CCCCNC(=O)N[C@H]1[C@H]([C@H](O)[C@H](O)CO)OC(C(=O)O)=C[C@@H]1O | Sialidase-2 | enzyme activity, inhibitor |  |  | 380
O=C(O)C(F)(F)C(F)(F)C(F)(F)C(F)(F)C(F)(F)C(F)(F)F | FABP4 | ligand displacement, fluorescence |  | pH 7.5 | 11
CCCCCC(=O)N(C)[C@H]1[C@H]([C@H](O)[C@H](O)CO)OC(C(=O)O)=C[C@@H]1O | Sialidase-2 | enzyme activity, inhibitor |  |  | 140
CC(C)C[C@H](NC(=O)[C@H](CO)NC(=O)[C@@H](NC(=O)[C@@H]1CCCN1C(=O)[C@@H](N)CCCCN)C(C)C)C(=O)N[C@@H](CO)C(=O)N[C@@H](Cc1ccc(O)cc1)C(=O)N[C@@H](CCCNC(=N)N)C(=O)NCC(=O)NCC(=O)N[C@H](CC(C)C)C(=O)NCC(=O)N[C@H](C)C(=O)N[C@H](CO)C(=O)N[C@H](Cc1c[nH]c2ccccc12)C(=O)N[C@H](Cc1c[nH]cn1)C(=O)N[C@H](CCCNC(=N)N)C(=O)N[C@@H](Cc1ccc2ccccc2c1)C(=O)N[C@@H](CCCNC(=N)N)C(=O)N[C@@H](CCCNC(=N)N)C(N)=O | C-X-C chemokine receptor type 4 (CXCR4, Homo sapiens, UniProt P61073) | ligand displacement in cells, fluorescence |  |  | 0.76
